Most compounds without a hit are left out; they make up all but 1.5% or so of the library.
NR1D1 modulator: modulators of human Rev-erb alpha DNA binding | P20393 | Rev-erbα–FITC-DNA binding, fluorescence polarization, 90 min | activity, % at 10 µM | 0.79% of 370,000 active;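 active = activity above about 14%, limit read from the data; passing the limit was not always enough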;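 note: 0% = DMSO wells with 35 nM protein and 100% = DMSO wells with 750 nM protein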
NR2E3 ag-1: agonists of human nuclear receptor NR2E3. GST-NR2E3/biotin-RetCOR TR-FRET, 1536-well. inhibition of corepressor binding, % at 4.78 µM. 0.12% of 320,000 active. AID 2300;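 active = percent inhibition above the cutoff of mean plus 3 SD of all tested compounds, set per screening campaign, cut at about 20% in these data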;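 note: 0% = DMSO wells and 100% = biotin wells as full block of FRET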
Target sequence (Q9Y5X4 whole entry, looked up): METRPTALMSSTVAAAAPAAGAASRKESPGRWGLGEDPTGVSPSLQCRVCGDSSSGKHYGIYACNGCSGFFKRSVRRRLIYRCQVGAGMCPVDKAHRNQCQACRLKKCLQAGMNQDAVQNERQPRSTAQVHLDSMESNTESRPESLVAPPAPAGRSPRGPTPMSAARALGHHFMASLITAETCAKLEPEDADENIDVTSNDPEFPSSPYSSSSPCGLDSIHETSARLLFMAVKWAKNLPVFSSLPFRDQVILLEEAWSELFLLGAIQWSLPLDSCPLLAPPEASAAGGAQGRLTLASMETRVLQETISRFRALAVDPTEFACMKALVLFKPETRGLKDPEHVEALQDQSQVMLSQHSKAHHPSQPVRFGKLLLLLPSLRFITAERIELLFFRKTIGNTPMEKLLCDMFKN
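Material – GST-tagged NR2E3 plus biotinylated RetCOR corepressor · Quantity – NR2E3 fusion 1.35 nM · Times – 5 h incubation at 4 °C · Medium – pH 7.5 Tris-based buffer · Technique – TR-FRET, Eu(K)-anti-GST donor, streptavidin-D2 acceptor, ex 340, em 617/671 nm · Benchmarks – high control biotin, low control 0.6% DMSO · Format – 1536-well plates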
PG9 Ab binder: binds the HIV-1 gp120 antibody PG9. inhibition, % at 6.7 µM. 0.43% of 360,000 active. AID 624416. TR-FRET gp120-PG9 antibody binding; in the data active = inhibition above about 8.5%
NR2E3 ag-2: agonists of human NR2E3 nuclear receptor; Q9Y5X4; CHO-S Gal4-NCOR/VP16-NR2E3 two-hybrid, luciferase; inhibition of corepressor binding, % at 3.98 µM; 0.35% of 360,000 active;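 active = inhibition above the mean of all tested compounds plus 3 SD, cut at about 70% in these data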;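 note: 0% = DMSO with NR2E3 transfected cells and 100% = cells lacking NR2E3 construct; higher means lower luciferase signal from less NR2E3 corepressor binding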
Rev-erbA confirm: confirmation of modulators of human Rev-erb alpha DNA binding; Rev-erb alpha FITC-DNA binding, fluorescence polarization, 90 min; activation, % at 25 µM; shares compounds with NR1D1 modulator; AID 1259319; 61% of 3,000 active;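 active = activation at or above a set limit, or at least 3 SD above the negative control mean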;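 note: 0% = 35 nM protein with DMSO and 100% = 750 nM protein high control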
RORg counter: counter-screen for Rev-erb alpha modulators: RORgamma DNA binding | shares compounds with NR1D1 modulator | purified RORgamma protein-FITC-DNA binding, fluorescence polarization | IC50, µM | 8% of 910 active | AID 1259320;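 active = Compounds whose fitted half-maximal concentration for disrupting protein-DNA binding is below 10 micromolar; the record names Rev-erb in its text, so the target is in doubt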
An asterisk follows results filed as active; i = inactive; . = no result given.

SMILES | NR1D1 modulator | NR2E3 ag-1 | PG9 Ab binder | NR2E3 ag-2 | Rev-erbA confirm | others
CCOC(=O)c1sc(=NC(=O)c2ccc(OC(C)C)cc2)n(C)c1C | 44* | -1 | 0 | -30 | 38* | RORg counter=4.4*
O=C(CCc1ccccc1)NC(=S)Nc1ccc2c(c1)C(=O)OC2 | 31* | -6 | 8 | -27 | 30*
COc1ccccc1C(=O)NC1CCCCN(Cc2ccc(OC(F)(F)F)cc2)C1=O (stereo not given) | 4 | . | . | . | .
COc1ccc(-c2c(C#Cc3ccsc3)c3cc(-c4ccc5c(c4)OCCO5)ccc3n2C)cc1 | 54* | . | 2 | 1 | 77* | RORg counter=3.4*
COC(=O)[C@H](C)NC(=O)[C@H](CC(C)C)NC(=O)OC(C)(C)C | 9 | . | . | . | .
Cc1cc2nc3s/c(=C/c4ccc(-c5ccccc5C(=O)O)o4)c(=O)n3c2cc1C | -2 | -3 | -1 | -19 | .
CCn1c(N)nc2c1c(=O)n(C)c(=O)n2C | -1 | 3 | -2 | -1 | .
COc1ccc(C(=O)OCC(=O)c2c(N)n(C)c(=O)n(C)c2=O)c(OC)c1OC | -3 | . | -1 | -33 | .
COc1cc2sc3ccc(-c4ccc(N(C)C)nc4)cc3c(=O)c2cc1OC | -18 | 4 | 1 | . | .
CN1C(=O)c2cc(NC(=O)c3ccc(F)cc3)ccc2OC[C@H]2O[C@H](CC(=O)NC3CCC3)CC[C@H]21 | 0 | . | . | . | .
CC1(c2ccc(OC(F)F)cc2)NC(=O)N(CC(=O)Nc2ccccc2)C1=O (stereo not given) | 4 | -1 | 1 | -31 | .
O=C(NCCCc1ccccc1)O[C@@H]1CC[C@@]23CCCN2C(=O)CCC[C@H]3C1 | -4 | . | . | . | .
O=c1c2cc3c(cc2[nH]c(=S)n1C1CCN(Cc2ccccc2)CC1)OCO3 | 15* | 1 | 0 | -6 | 6
C[C@@H]1CN([C@@H](C)CO)C(=O)CCCn2nncc2CO[C@@H]1CN(C)C(=O)Nc1ccccc1 | 1 | . | 1 | -23 | .
O=C(CSc1nnc(-c2ccc(Cl)cc2)n1-c1ccccc1)NN=Cc1c[nH]c2ccccc12 | -8 | . | . | . | .
CNc1nc2c(c(=O)n(C)c(=O)n2C)n1CCCc1ccccc1 | -4 | 1 | 1 | -4 | .
CC(=O)c1sc(NC(=O)COc2ccc(Cl)cc2C)nc1C | 84* | 2 | 3 | -8 | 25*
CCCCNC(=O)c1cc2n(n1)C(C(F)(F)F)CC(c1ccccc1)N2 (stereo not given) | -5 | 0 | -1 | -18 | .
COc1ccccc1-c1noc(CCCC(=O)NC2CCCC2)n1 | -5 | 2 | 0 | -23 | .
COc1cccc2cc(C(=O)NCc3ccc(Cl)cc3)c(=N)oc12 | 9 | 4 | -3 | -28 | .
COc1ccc2nc(SCC(=O)Nc3ccc4sc(C)nc4c3)c(C#N)cc2c1 | 92* | -2 | 6 | -5 | 123* | RORg counter=>40
Cc1ccc(S(=O)(=O)N2C[C@H]3[C@H]4C(=O)N(C)C(=O)[C@H]4CC(=O)[C@H]3[C@@H]2c2ccccc2Cl)cc1 | 3 | . | 0 | 3 | .
CN(C(=O)CSc1ccncc1)C1CCCN(Cc2ccccc2F)C1 (stereo not given) | 4 | 0 | -1 | 1 | .
O=C(OCC(=O)N1CCCc2ccccc21)c1cc(Cl)ccc1O | 24* | -2 | 1 | -41 | -5
Cc1ccc(S(=O)(=O)c2nc(Nc3ccccc3C#N)sc2Cl)cc1 | 27* | 0 | 46* | -4 | 36* | RORg counter=>40
SMILES | NR1D1 modulator | NR2E3 ag-1 | PG9 Ab binder | NR2E3 ag-2 | Rev-erbA confirm | others
NS(=O)(=O)c1ccc(CCNC(=O)c2cc3ccccc3s2)cc1 | 23* | -1 | -1 | 7 | 6
Brc1ccc(-c2nc3ccc(Br)cn3c2Cc2ccccc2)cc1 | 26* | . | 7 | -86 | 16*
Cc1cccc(-c2nnn3c2nc(NCCc2ccc(S(N)(=O)=O)cc2)c2ccccc23)c1 | 78* | 5 | 1 | -14 | 56* | RORg counter=i
O=C1/C(=C\c2cc(Cl)c(O)c(Cl)c2)SC(=S)N1Cc1ccccc1 | 67* | . | 2 | 26 | 51* | RORg counter=i
O=C(CSc1nc(C2CC2)nc2sc3c(c12)CCCC3)NCc1ccco1 | 27* | 1 | 0 | -38 | 11
Cc1cc(C(=O)NC2CCCc3c2cnn3-c2cccc(C)c2C)no1 (stereo not given) | -1 | -1 | 0 | 12 | .
Cc1nc(NCCc2cnc[nH]2)c2oc3ccccc3c2n1 | -2 | 1 | -1 | -18 | .
Cc1nc(N2CCN(c3ccccn3)CC2)c2c(C)c(C(=O)Nc3c(C)cc(Br)cc3C)sc2n1 | 28* | 0 | -2 | 10 | -12
COC(=O)[C@]12CCCCC=C1N(Cc1cccc3ccccc13)C(=O)[C@H](CC(=O)NCc1cccs1)C2 | 16* | . | 0 | -19 | 3
COc1ccc2c(-c3ccccc3)cc(SC(C)C(N)=O)nc2c1 (stereo not given) | 19* | 6 | 1 | 9 | 18*
CCc1ccc(OCC(=O)NNC(=O)CSc2ncnc3sc(C)c(C)c23)cc1 | 26* | 0 | -1 | -1 | 13
O=C(NCc1cccs1)O[C@H]1CC[C@@]23CCCN2C(=O)CCC[C@H]3C1 | -4 | . | . | . | .
CC(C)Cc1nc2sc3c(=O)[nH]cnc3c2c2c1CCC2 | 38* | 1 | 4 | -3 | 9
Cc1coc(NC(=O)CSc2nc(-c3ccc(Cl)cc3)cc(C(F)(F)F)c2C#N)n1 | 78* | -2 | 0 | -14 | 66* | RORg counter=>40
COc1ccc(Cl)cc1Nc1nc(C)nc2c1oc1ccccc12 | 15* | 0 | 0 | -21 | 23*
COC(=O)CSc1nnc(-c2c[nH]c3ccccc23)o1 | 1 | -4 | 0 | -15 | .
C#CCN1C(=O)[C@@](O)(c2cccn2C)c2cc(F)ccc21 | 2 | . | . | . | .
c1ccc(Cn2nnc3c(NCCN4CCOCC4)ncnc32)cc1 | -4 | -1 | -1 | 1 | .
COc1ccc(Cl)cc1NC(=O)C(OC)c1ccccc1 (stereo not given) | 0 | 4 | 1 | -4 | .
COc1cc(/C=N/NC(=O)c2c(C)nc3ccc(Cl)cn23)cc(OC)c1OC | 50* | . | 1 | -7 | 47* | RORg counter=>40
Cc1cccc(-c2nc(CN3CCCC(C(=O)NC4CCCC4)C3)c(C)o2)c1 (stereo not given) | 3 | 5 | 0 | 17 | .
COc1cc(OC)cc(C(=O)N(Cc2ccco2)c2c(N)n(Cc3ccccc3)c(=O)[nH]c2=O)c1 | 17* | . | -2 | 10 | -4
Cc1ccc(-c2cc(C(=O)NN=Cc3cccc(OCc4ccccc4)c3)[nH]n2)cc1C | -4 | . | . | . | .
Cc1ccc(/C=C/c2ccc(N(C)C)cc2)[n+](C)c1 | 37* | -11 | -20 | -14 | 50* | RORg counter=i
CC(=O)NCC(=O)N1CCCC(C(=O)c2ccc(Oc3ccccc3)cc2)C1 (stereo not given) | 6 | 1 | -2 | -19 | .

Compound activity: PubChem BioAssay, several laboratories
